Measured values: ChEMBL document CHEMBL1139546, “Radiosynthesis and evaluation of [11C]-(+)-4-propyl-3,4,4a,5,6,10b-hexahydro-2H-naphtho[1,2-b][1,4]oxazin-9-ol as a potential radiotracer for in vivo imaging of the dopamine D2 high-affinity state with positron emission tomography” (2005)

How the values were obtained:
[1] = molecular target: Sodium-dependent dopamine transporter (Rattus norvegicus) (UniProt P23977); conditions: Brain, at 0.5 mg/kg
[2] = molecular target: Sodium-dependent dopamine transporter (Rattus norvegicus) (UniProt P23977); conditions: Brain, at 2 mg/kg
[3] = molecular target: Sodium-dependent dopamine transporter (Rattus norvegicus) (UniProt P23977); conditions: Brain, at 5 mg/kg
[4] = molecular target: Sodium-dependent dopamine transporter (Rattus norvegicus) (UniProt P23977); conditions: Brain, at 10 mg/kg
[5] = molecular target: T1, Dopamine receptor D2 and D3 (Rattus norvegicus) (UniProt P19020+P61169); conditions: Brain, at 0.2 mg/kg
Rattus norvegicus [6] = assay: Effect on compound specific binding to dopamine release in rat brain upon pre-treatment with 4 mg/kg amphetamine; type: functional
Procedure, shortened: (§1)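 Male Sprague-Dawley rats (230-280 g), groups of 4-5, given the challenge agent in saline (1 mL/kg, iv unless otherwise stated) 25-30 min before tail-vein [11C] tracer, 25-30 MBq (1-2 nmol) in buffered saline. A saline control group was run each time. Killed 60 min post-injection. Striatum and cerebellum counted by gamma counter. Specific binding = (%ID/g striatum − %ID/g cerebellum)/%ID/g cerebellum.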

Rattus norvegicus [7] = assay: Effect on compound specific binding to dopamine release in rat brain upon pre-treatment with 1 mg/kg amphetamine; type: functional
Procedure, shortened: as §1

[8] = molecular target: T1, Dopamine receptor D2 and D3 (Rattus norvegicus); conditions: Brain, at 0.04 mg/kg
[9] = molecular target: T2, Alpha-2A adrenergic receptor (Rattus norvegicus) (UniProt P22909); conditions: Brain, at 0.1 mg/kg
T2 sequence (whole entry): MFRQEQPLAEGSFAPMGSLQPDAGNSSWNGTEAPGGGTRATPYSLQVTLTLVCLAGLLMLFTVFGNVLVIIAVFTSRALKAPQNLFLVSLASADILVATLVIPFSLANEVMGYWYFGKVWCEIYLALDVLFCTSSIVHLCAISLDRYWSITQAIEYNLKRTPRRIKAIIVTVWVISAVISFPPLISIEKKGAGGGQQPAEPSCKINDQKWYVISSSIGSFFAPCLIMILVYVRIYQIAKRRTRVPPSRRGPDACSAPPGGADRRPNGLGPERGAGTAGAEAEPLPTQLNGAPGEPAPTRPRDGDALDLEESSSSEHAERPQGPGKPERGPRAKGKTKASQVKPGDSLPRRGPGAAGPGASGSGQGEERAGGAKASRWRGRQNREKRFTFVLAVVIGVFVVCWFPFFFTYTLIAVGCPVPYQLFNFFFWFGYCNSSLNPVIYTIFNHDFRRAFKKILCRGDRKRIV

[10] = molecular target: T1, Dopamine receptor D2 and D3 (Rattus norvegicus); conditions: Brain, at 0.01 mg/kg
[11] = molecular target: T1, Dopamine receptor D2 and D3 (Rattus norvegicus); conditions: Brain, at 1 mg/kg
[12] = molecular target: Sodium-dependent dopamine transporter (Rattus norvegicus) (UniProt P23977); conditions: Brain, at 1 mg/kg
Rattus norvegicus [13] = assay: Effect on compound specific binding to dopamine release in rat brain upon pre-treatment with 2 mg/kg amphetamine; type: functional
Procedure, shortened: as §1

Rattus norvegicus [14] = assay: Effect on compound specific binding to rat brain upon pre-treatment with 2 mg/kg reserpine and 250 mg/kg AMPT; type: functional
Procedure, shortened: (§2)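 Male Sprague-Dawley rats, four groups of five: reserpine (2 mg/kg sc) 24 h before tracer then AMPT (250 mg/kg ip) 1 h before; reserpine then saline; saline then AMPT; saline twice as controls. Tracer given iv via tail vein. Killed 60 min post-injection. Striatal and cerebellar %ID/g counted. Specific binding ratio = (striatum − cerebellum)/cerebellum.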

Rattus norvegicus [15] = assay: Effect on compound specific binding to dopamine release in rat brain upon pre-treatment with 0.25 mg/kg amphetamine; type: functional
Procedure, shortened: as §1

[16] = Percent change in rat brain dopamine D2/sigma receptor binding after in rat brain after 1 mg/kg haloperidol treatment; type: functional
Procedure, shortened: as §1

[17] = molecular target: Adrenergic receptor alpha-2 (Rattus norvegicus) (UniProt P22086+P19328+P22909); conditions: Brain, at 1 mg/kg
[18] = Percent change in rat brain dopamine D2/sigma receptor binding after in rat brain after 0.2 mg/kg haloperidol treatment; type: functional
Procedure, shortened: as §1

Rattus norvegicus [19] = assay: Effect on compound specific binding to dopamine release in rat brain upon pre-treatment with 0.5 mg/kg amphetamine; type: functional
Procedure, shortened: as §1

[20] = molecular target: Sigma non-opioid intracellular receptor 1 (Rattus norvegicus) (UniProt Q9R0C9); conditions: Brain, at 1 mg/kg
[21] = molecular target: T2, Alpha-2A adrenergic receptor (Rattus norvegicus); conditions: Brain, at 2 mg/kg
[22] = molecular target: D(1A) dopamine receptor (Rattus norvegicus) (UniProt P18901); conditions: Brain, at 1 mg/kg
[23] = molecular target: Tyrosine 3-monooxygenase (Rattus norvegicus) (UniProt P04177); conditions: Brain, at 250 mg/kg
Rattus norvegicus [24] = assay: Effect on compound specific binding to dopamine release in rat brain upon pre-treatment with 0.1 mg/kg amphetamine; type: functional
Procedure, shortened: as §1

[25] = molecular target: T3, 5-hydroxytryptamine receptor 1A (Rattus norvegicus) (UniProt P19327); conditions: Brain, at 1 mg/kg
T3 sequence (whole entry): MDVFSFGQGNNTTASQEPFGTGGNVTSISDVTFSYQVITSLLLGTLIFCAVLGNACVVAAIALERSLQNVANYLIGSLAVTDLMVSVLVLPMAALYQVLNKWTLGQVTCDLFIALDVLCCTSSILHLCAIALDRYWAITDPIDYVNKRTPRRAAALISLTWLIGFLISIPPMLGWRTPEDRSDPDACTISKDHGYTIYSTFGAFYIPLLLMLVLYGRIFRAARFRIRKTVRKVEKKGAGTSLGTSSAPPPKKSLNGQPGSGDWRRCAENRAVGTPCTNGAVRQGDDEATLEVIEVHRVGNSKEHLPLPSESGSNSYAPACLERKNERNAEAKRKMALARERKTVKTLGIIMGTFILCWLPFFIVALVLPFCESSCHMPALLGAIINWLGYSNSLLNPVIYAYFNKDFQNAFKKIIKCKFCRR

Rattus norvegicus [26] = assay: Effect on compound specific binding to rat brain upon pre-treatment with 2 mg/kg reserpine; type: functional
Procedure, shortened: as §2

T1 sequence (P19020 whole entry, looked up): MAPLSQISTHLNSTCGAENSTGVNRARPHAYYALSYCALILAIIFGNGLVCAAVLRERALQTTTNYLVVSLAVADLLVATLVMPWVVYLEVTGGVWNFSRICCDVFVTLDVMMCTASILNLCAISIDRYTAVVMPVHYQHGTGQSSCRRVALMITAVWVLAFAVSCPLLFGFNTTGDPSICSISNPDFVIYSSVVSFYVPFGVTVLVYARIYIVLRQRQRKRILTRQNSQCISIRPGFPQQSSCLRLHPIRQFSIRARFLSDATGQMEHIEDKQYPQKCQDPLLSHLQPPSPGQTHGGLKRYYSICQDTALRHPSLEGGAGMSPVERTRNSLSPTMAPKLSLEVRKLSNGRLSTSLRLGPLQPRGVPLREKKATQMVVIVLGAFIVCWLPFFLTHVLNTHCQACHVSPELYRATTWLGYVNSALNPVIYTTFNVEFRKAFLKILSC
T1 sequence (P61169 whole entry, looked up): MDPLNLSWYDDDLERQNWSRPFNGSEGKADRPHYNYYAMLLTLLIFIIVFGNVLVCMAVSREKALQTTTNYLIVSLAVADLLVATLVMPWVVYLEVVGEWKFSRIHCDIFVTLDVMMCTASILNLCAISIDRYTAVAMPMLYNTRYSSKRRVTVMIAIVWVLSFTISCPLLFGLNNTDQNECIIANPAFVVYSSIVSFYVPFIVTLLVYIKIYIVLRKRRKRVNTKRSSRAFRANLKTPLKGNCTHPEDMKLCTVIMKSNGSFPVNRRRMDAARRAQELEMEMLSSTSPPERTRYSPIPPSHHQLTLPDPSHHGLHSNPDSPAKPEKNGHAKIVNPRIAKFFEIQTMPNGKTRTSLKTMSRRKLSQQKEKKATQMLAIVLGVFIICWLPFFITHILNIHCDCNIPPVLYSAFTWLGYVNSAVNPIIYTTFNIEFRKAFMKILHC
Chain of Sodium-dependent dopamine transporter (Rattus norvegicus) (P23977 whole entry): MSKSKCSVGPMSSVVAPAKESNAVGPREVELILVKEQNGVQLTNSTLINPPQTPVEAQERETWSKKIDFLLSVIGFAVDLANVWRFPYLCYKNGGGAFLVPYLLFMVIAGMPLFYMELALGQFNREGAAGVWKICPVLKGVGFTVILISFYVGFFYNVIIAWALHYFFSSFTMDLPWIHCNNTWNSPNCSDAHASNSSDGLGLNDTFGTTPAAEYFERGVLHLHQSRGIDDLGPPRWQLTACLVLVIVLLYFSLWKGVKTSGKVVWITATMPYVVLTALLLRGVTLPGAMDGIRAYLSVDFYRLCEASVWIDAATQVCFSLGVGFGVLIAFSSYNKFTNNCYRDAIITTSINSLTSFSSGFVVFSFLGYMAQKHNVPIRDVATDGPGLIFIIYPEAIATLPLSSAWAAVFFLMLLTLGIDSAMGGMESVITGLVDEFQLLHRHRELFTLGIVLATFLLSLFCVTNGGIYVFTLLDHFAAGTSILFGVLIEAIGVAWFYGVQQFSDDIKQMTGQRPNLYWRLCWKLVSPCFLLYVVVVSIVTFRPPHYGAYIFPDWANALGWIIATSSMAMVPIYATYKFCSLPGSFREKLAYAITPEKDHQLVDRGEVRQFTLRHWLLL
Chain of Sigma non-opioid intracellular receptor 1 (Rattus norvegicus) (Q9R0C9 whole entry): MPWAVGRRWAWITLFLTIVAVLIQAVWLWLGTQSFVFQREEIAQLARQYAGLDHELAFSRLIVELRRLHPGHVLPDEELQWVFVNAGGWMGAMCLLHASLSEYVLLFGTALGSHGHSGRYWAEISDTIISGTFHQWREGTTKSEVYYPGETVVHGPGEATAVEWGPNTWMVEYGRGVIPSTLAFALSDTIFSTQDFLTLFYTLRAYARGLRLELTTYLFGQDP
Chain of D(1A) dopamine receptor (Rattus norvegicus) (P18901 whole entry): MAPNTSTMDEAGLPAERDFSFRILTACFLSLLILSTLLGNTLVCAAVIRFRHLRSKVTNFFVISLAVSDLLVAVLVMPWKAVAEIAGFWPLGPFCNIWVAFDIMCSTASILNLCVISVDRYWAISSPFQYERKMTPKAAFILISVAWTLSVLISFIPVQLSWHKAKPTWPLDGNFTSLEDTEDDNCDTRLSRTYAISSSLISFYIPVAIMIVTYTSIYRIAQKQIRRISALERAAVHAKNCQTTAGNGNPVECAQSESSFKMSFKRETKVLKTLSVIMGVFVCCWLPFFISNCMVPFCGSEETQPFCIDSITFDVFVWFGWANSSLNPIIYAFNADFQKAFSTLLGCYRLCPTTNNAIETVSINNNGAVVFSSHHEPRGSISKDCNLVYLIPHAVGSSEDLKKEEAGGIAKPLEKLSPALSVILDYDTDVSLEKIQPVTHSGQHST
Chain of Adrenergic receptor alpha-2 (Rattus norvegicus) (P19328 whole entry, looked up, one chain of several): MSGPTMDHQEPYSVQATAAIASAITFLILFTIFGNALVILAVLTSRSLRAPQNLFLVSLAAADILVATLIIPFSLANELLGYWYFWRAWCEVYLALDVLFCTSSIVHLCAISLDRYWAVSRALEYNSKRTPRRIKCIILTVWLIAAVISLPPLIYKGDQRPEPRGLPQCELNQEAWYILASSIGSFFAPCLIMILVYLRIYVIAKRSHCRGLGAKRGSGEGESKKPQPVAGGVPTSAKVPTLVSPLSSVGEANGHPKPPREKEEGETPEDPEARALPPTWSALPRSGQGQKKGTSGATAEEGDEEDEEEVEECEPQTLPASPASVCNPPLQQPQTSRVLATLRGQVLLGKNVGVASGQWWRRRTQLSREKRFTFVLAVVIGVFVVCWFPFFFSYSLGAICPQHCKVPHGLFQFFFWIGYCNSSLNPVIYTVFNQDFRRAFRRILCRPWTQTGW
Chain of Adrenergic receptor alpha-2 (Rattus norvegicus) (P22086 whole entry, looked up, one chain of several): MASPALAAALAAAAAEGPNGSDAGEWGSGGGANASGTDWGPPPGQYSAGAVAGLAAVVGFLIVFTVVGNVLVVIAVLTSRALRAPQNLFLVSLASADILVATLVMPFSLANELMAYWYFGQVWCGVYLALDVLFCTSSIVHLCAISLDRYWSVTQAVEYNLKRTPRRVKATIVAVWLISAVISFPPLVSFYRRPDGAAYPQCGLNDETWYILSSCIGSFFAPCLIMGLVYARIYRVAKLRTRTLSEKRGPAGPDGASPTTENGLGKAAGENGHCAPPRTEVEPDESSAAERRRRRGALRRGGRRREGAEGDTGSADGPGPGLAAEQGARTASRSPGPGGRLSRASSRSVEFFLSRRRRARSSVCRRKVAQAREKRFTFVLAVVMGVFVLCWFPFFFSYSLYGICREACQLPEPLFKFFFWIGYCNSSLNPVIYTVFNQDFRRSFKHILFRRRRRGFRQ
Chain of Tyrosine 3-monooxygenase (Rattus norvegicus) (P04177 whole entry): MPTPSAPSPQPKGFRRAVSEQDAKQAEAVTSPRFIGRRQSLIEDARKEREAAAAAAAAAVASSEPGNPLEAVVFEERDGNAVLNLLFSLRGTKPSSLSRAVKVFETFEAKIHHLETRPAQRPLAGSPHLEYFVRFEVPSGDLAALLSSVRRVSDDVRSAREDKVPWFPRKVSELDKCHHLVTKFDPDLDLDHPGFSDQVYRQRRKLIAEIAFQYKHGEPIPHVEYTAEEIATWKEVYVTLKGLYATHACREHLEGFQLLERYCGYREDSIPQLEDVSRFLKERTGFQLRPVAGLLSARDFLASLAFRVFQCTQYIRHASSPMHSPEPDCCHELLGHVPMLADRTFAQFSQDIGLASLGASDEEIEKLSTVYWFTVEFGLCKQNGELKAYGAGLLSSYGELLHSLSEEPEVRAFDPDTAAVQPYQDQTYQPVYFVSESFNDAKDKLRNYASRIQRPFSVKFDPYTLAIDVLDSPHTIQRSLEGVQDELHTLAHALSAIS

For `CCCN1CCO[C@@H]2c3cc(O)ccc3CC[C@H]21` [NAXAGOLIDE], the Change [1] was -43%, the Change [2] was -57% and the Change [3] was -57%. It also gave a Change [4] of -73%, a Change [5] of -80% and a Change (Rattus norvegicus [6]) of -38%. It also gave a Change (Rattus norvegicus [7]) of -17%, a Change [8] of -39% and a Change [9] of 10%. The Change [10] was -22%, the Change [11] was -93% and the Change [12] was -42%. For the same compound, the Change (Rattus norvegicus [13]) was -30%, the Change (Rattus norvegicus [14]) was 34% and the Change (Rattus norvegicus [15]) was -1%. The Change [16] was -95%, the Change [17] was 30% and the Change [18] was -91%. It also gave a Change (Rattus norvegicus [19]) of -19%, a Change [20] of 22% and a Change [21] of 13%. It also gave a Change [22] of 11%, a Change [23] of 31% and a Change (Rattus norvegicus [24]) of -2%. For the same compound, the Change [25] was -14% and the Change (Rattus norvegicus [26]) was 30%.
